# PG9 binder = binds the HIV-1 gp120 antibody PG9. TR-FRET gp120-PG9 antibody binding. 360,000 tested, 0.43% active. AID 624416. inhibition, % at 6.7 µM; in the data active means inhibition above about 8.5%
# NR2E3 ag-1 = activates human photoreceptor nuclear receptor NR2E3 | Q9Y5X4 | GST-NR2E3/biotin-RetCOR TR-FRET, 1536-well | inhibition of corepressor binding, % at 4.78 µM | 320,000 tested, 0.12% active | AID 2300;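 active means percent inhibition above the cutoff of mean plus 3 SD of all tested compounds, set per screening campaign, cut at about 20% in these data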;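 further: 0% = DMSO wells and 100% = biotin wells as full block of FRET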
#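 system = GST-tagged NR2E3 plus biotinylated RetCOR corepressor | input = 1.35 nM GST-NR2E3 | also added = 7 nM biotin-RetCOR | schedule = 5 h incubation at 4 °C | measured by = TR-FRET with europium anti-GST and streptavidin-D2, 340 nm excitation | read-out = percent loss of FRET ratio relative to control wells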
# NR2E3 ag-2 = agonists of human NR2E3 nuclear receptor. Q9Y5X4. CHO-S Gal4-NCOR/VP16-NR2E3 two-hybrid, luciferase. inhibition of corepressor binding, % at 3.98 µM. 360,000 tested, 0.35% active. AID 602229;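 active means inhibition above the mean of all tested compounds plus 3 SD, cut at about 70% in these data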;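 further: 0% = DMSO with NR2E3 transfected cells and 100% = cells lacking NR2E3 construct; higher means lower luciferase signal from less NR2E3 corepressor binding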
# Neddyl block = cullin neddylation inhibition; AID 651699; calls only at 25 µM; 360,000 tested, 0.58% active; TR-FRET cullin neddylation, biochemical; P61081+Q13564; in the data active means inhibition above about 36%
# NR1D1 modulator = Rev-erb alpha (human) modulation. activity, % at 10 µM. Rev-erbα–FITC-DNA binding, fluorescence polarization, 90 min. P20393. 370,000 tested, 0.79% active;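 active means activity above about 14%, limit read from the data; passing the limit was not always enough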;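 further: 0% = DMSO wells with 35 nM protein and 100% = DMSO wells with 750 nM protein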
# Target sequence (P20393 whole entry, looked up): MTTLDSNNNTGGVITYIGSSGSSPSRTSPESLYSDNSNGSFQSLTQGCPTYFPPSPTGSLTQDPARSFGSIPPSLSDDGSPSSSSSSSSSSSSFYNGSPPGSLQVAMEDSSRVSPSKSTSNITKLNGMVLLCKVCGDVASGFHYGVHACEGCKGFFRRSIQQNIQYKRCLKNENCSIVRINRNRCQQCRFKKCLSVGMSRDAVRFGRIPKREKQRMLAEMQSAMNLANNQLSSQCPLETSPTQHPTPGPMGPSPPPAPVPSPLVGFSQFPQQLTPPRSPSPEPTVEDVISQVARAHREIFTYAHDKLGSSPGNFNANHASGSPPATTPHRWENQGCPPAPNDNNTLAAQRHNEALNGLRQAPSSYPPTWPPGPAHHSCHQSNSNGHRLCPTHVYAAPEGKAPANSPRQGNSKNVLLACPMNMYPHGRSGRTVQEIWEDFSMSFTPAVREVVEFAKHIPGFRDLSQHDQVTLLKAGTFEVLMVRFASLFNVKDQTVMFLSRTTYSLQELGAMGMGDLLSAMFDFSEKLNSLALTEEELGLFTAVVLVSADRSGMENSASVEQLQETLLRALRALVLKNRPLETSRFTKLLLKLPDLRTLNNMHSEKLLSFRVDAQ
# NR2E3 ag confirm = confirmation of human NR2E3 agonists | shares compounds with NR2E3 ag-2 | CHO-S mammalian two-hybrid NR2E3-NCOR, luciferase luminescence | inhibition, % at 3.98 µM | 2,300 tested, 51% active | AID 624378;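 active means average inhibition above a cutoff equal to the mean inhibition of all tested compounds plus one SD, cut at about 70% in these data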;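 further: 0% = DMSO in NR2E3 cells and 100% = DMSO in cells lacking NR2E3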
# GAL4-VP16 luc = reduces GAL4-VP16 reporter signal in NR2E3 counterscreen; CHO-S GAL4-VP16 luciferase reporter, luminescence; 2,300 tested, 29% active; shares compounds with NR2E3 ag-2; inhibition, % at 3.98 µM;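 active means mean inhibition above a cutoff equal to the average over all tested compounds plus one standard deviation, cut at about 70% in these data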;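 further: luciferase from a UAS reporter driven by GAL4-VP16 transactivation; 0% = DMSO with VP16-transfected cells and 100% = DMSO with cells lacking VP16; higher means less reporter light so more repression of VP16 activity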
# * hit, by the source's call; i = inactive; . = no result shown. The list is not random: actives were taken first. Their share in the collection is about 2%.
SMILES,PG9 binder,NR2E3 ag-1,NR2E3 ag-2,Neddyl block,NR1D1 modulator,NR2E3 ag confirm,GAL4-VP16 luc
C=CCSc1nc2ccccc2n1C(=O)/C=C/c1cc(OC)c(OC)c(OC)c1,0,1,57,i,-2,69,-1
OC[C@H]1O[C@H](O[C@]2(CCl)O[C@H](CCl)[C@@H](O)[C@@H]2O)[C@H](O)[C@@H](O)[C@H]1Cl,.,.,.,.,9,.,.
CCC(=O)N1CCc2cc(Br)c(S(=O)(=O)N3CCCC(C(=O)NC(C)(C)C)C3)cc21 (centres undefined),.,.,.,.,12,.,.
CN(C)c1nc(=NCc2cccs2)ss1,1,.,97*,i,9,23,-10
Cc1ccnc2c1ccc1c(C)ccnc12,.,2,78*,i,.,43,10
Cc1cc2c(c(=O)o1)[C@@]1(C(=O)Nc3ccccc31)C1=C(CCCC1=O)O2,0,.,.,.,5,.,.
O=c1[nH]sc2ccccc12,-2,.,75*,i,5,4,3
CN1C(=O)CSC1=NC12CC3CC(CC(C3)C1)C2,2,-4,-30,i,11,.,.
CC(C)[C@H](NC(=O)C1CC1)C(=O)N1CCC[C@H]1C(=O)NCCc1ccccc1Cl,-1,.,.,.,2,.,.
COc1ccc(N2C(=O)c3ccccc3NC2(C)C)cc1,1,0,-128,.,2,.,.
CCCNC(=O)Cn1cccc1C(=O)c1ccccc1,0,-2,89*,i,0,22,11
O=C(NCc1ccccc1)[C@H]1CCCN1C(=O)[C@H]1CCCN1C(=O)c1ccccc1,0,.,.,.,-3,.,.
COc1ccccc1CNc1nc(NCc2ccc(C)cc2C)c2sccc2n1,.,.,55,i,.,65,61
C[C@H](OC(=O)NCc1ccc(C(F)(F)F)cc1)[C@@H]1O[C@@]2(C)CCC[C@@H]1O2,0,1,-1,i,-5,.,.
CC(=O)c1cc(-c2ccc3c(c2)OCO3)c(=O)n2c1CCC2,.,.,.,.,6,.,.
Cc1cccc(-c2nc(CSCC(=O)N3CCN(c4ccccn4)CC3)c(C)o2)c1,2,-2,78*,i,-6,81*,56
COc1ccc(N2CCN(C(=O)CS(=O)Cc3nc(-c4ccc(OC)c(OC)c4)oc3C)CC2)cc1 (centres undefined),0,0,-24,i,1,.,.
COc1ccc(CN(C)C(=O)c2cccc(S(=O)(=O)N3CCN(c4ccccc4)CC3)c2)c(OC)c1OC,-1,5,54,i,4,83*,64
CCOc1cc(CNCCc2ccc(S(N)(=O)=O)cc2)ccc1OCc1ccc(Cl)cc1,0,-5,52,i,-4,44,30
COC(=O)C1=C(C)N(Cc2cccc(C(F)(F)F)c2)C(=NCc2ccc3c(c2)OCO3)NC1CCc1ccccc1 (centres undefined),0,.,.,.,-3,.,.
C=CC[n+]1c(/C=C2\C=Cc3cc(C)ccc3N2CC)ccc2ccccc21,-7,0,90*,i,-5,98*,91*
Cc1cc(Nc2cccc(F)c2)nc(NCc2ccccc2)n1,1,-1,83*,i,7,92*,67
COC(=O)c1cc2ccsc2n1CC(=O)N1CCCc2ccccc21,-1,-1,-2,i,1,.,.
Cc1cc(NC(=O)c2ccc(NS(=O)(=O)c3ccccc3)cc2)no1,.,.,.,.,-4,.,.
O=C(NC(=S)/C(=C1\CCCCCN1)[N+](=O)[O-])c1ccccc1,.,.,52,i,.,23,-11
SMILES,PG9 binder,NR2E3 ag-1,NR2E3 ag-2,Neddyl block,NR1D1 modulator,NR2E3 ag confirm,GAL4-VP16 luc
OCc1nc2ccccc2n1Cc1ccc(Cl)cc1,-3,7,21,i,-2,.,.
NC(=S)NN=Cc1nccc2c(C(F)(F)F)cccc12,-3,.,65,i,-11,-10,21
O=C(COc1ccccc1[N+](=O)[O-])Nc1ccc(NC(=O)c2cc3ccccc3o2)cc1,-2,3,-45,i,-25,.,.
Cc1ccc(C#N)c(SCc2nnc(-c3ccc(Cl)cc3)o2)n1,0,-1,72*,.,0,77*,38
O=C(OC12CCCN(C1)/C(=C/c1ccc(Cl)cc1)C2)c1ccc(Cl)cc1 (centres undefined),.,.,.,.,-3,.,.
Cc1ccc(S(=O)(=O)N(C)C)cc1NC(=O)C(C)N(C)Cc1sccc1C (centres undefined),-2,0,60,i,-2,37,31
Cc1onc(-c2ccccc2Cl)c1C(=O)Nc1nnc(-c2ccc(F)cc2)s1,-1,5,9,i,2,.,.
CCCCNc1cc(C)nc(NCc2ccccc2)n1,.,-2,83*,i,.,94*,84*
N#C/C(=C/c1ccc(Sc2nc3ccccc3[nH]2)o1)c1ccccc1F,-2,0,62,i,0,78*,63
OC(c1ccc(F)cc1)c1nc(-c2cncnc2)cs1 (centres undefined),2,.,3,i,-7,.,.
COc1cccc2cc(C(=O)NCc3ccc(Cl)cc3)c(=N)oc12,-3,4,-28,i,9,.,.
CCCCCCCCN1C(=O)[C@H](CC(=O)NCCCOC)C[C@@]2(C(=O)OC)CCCCC=C12,-1,.,-27,i,-1,.,.
COc1ccccc1NS(=O)(=O)c1ccc(NN=C2CCCC2)c([N+](=O)[O-])c1,1,1,64,i,3,65,63
COc1ccccc1C(=O)NC1CCCCN(Cc2ccc(C)cc2)C1=O (centres undefined),.,.,.,.,-6,.,.
CC(C)CNC(=S)N(CCN(C)C)Cc1cc2cc3c(cc2[nH]c1=O)OCO3,0,0,10,i,5,.,.
CCc1cc2c(SCC(=O)c3ccccc3)ncnc2s1,1,2,-130,i,2,.,.
O=S(=O)(Nc1ccc(F)cc1Cl)c1ccc(-c2cnc(C3CC3)o2)cc1,-2,-2,71*,i,-1,66,46
Cc1c(/C(O)=C2/C(=O)C(=O)N(Cc3cccnc3)C2c2ccccn2)cnn1-c1ccccc1 (centres undefined),3,2,83*,i,1,30,48
CC(C)COc1ccc(C(=O)Nc2ccc(NC(=O)c3ccco3)c(Cl)c2)cc1,2,2,-15,.,8,.,.
CC(=O)Nc1ccc(/C=C/COC(C)=O)cc1C,.,.,.,.,-9,.,.
CCOc1ccccc1NS(=O)(=O)c1ccc(-c2cnc(C3CC3)o2)cc1,0,2,60,i,-2,11,6
CSc1ccc(CN2C(=O)C(F)(F)Oc3c(C(C)=O)cccc32)cc1,.,.,49,i,.,44,53
CCN1/C(=C\C(=S)Nc2ccccc2)Sc2ccccc21,-4,-4,-17,i,4,.,.
